The nature of series [1]: Lipophilic-hydrophilic balance, Rm of the compound by reversed-phase partition chromatography. Type of series: physicochemical.
Another series concerns Mus musculus. The series is described as follows: Toxicity in ip dosed mouse assessed as optimum dose that providing maximum increase in life span administered qd for 1 to 5 days. Type of series: organism-based. The settings on record: in vivo. Summed up: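 Mice were C3H/DBA2 F1 hybrids weighing 18.5-22.5 g. L1210 cells (10^5) were implanted ip or sc above the right axilla. Daily ip treatment began 24 h later and continued for 5 days (dq 1-5), given in water or as a homogenized suspension in aqueous methylcellulose. The optimum dose (mg/kg/day) is the one giving maximum life-span increase (T/C% - 100). Groups were six mice; 50-day survivors were counted.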

Series [2] deals with L1210. The series is described as follows: Antitumor activity against mouse L1210 cells subcutaneously xenografted in ip dosed C3H/DBA2 F1 hybrid mouse assessed as increase in host lifespan administered daily for 5 days starting 24 hrs post-tumor implantation. In kind it is functional. Summed up:
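10⁵ L1210 cells implanted sc above the right axilla into 18.5-22.5-g C3H/DBA2 F1 mice. Daily ip dosing for 5 days from 24 h after implant, as water-soluble salts or as homogenized suspensions in aqueous methylcellulose. Groups of six mice. Increase in life span (T/C% − 100) at the optimum dose (maximal life-span increase, mg/kg/day); 50-day survivors counted.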

The subject of series [3] is L1210. Put plainly: Antitumor activity against mouse L1210 cells intraperitoneally xenografted in ip dosed C3H/DBA2 F1 hybrid mouse assessed as increase in host lifespan administered daily for 5 days starting 24 hrs post-tumor implantation. Type of series: functional. Summed up:
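10⁵ L1210 cells implanted ip into 18.5-22.5-g C3H/DBA2 F1 mice. Daily ip treatment for 5 days from 24 h after implant, as water-soluble salts (methanesulfonate or hydrochloride) or as homogenized suspensions in aqueous methylcellulose. Groups of six mice. Read-out is increase in life span (T/C% − 100) at the optimum dose (maximal life-span increase, mg/kg/day); 50-day survivors counted.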

SMILES strings stand for the structures.

`CCCCCCCCCCCCCCCCCC(=O)N(c1ccc(Nc2c3ccccc3nc3cc(NC(C)=O)ccc23)cc1)S(C)(=O)=O` yielded a Rm in series [1] of 0.87. The Activity with Mus musculus turned out to be 450 mg/kg. Besides, the figures for the ILS with L1210 [2] and with L1210 [3] were 39% and 68%, respectively.

In series [1], `CCCCC(=O)N(c1ccc(Nc2c3ccccc3nc3cc([N+](=O)[O-])ccc23)cc1)S(C)(=O)=O` displayed a Rm of 0.32. In addition, the Activity in the series with Mus musculus was found to be 26 mg/kg. The increase in life span (ILS) was found to be 57% with L1210 [2] and 91% with L1210 [3].

Turning to `CC(=O)N(c1ccc(Nc2c3ccccc3nc3cc([N+](=O)[O-])ccc23)cc1)S(C)(=O)=O`, the Rm in series [1] is reported as -0.08. Moreover, the Activity with Mus musculus amounted to 50 mg/kg. For the same molecule, the ILS in the series with L1210 [2] worked out at 61%; in the series with L1210 [3], 138%.

The molecule `CCC(=O)N(c1ccc(Nc2c3ccccc3nc3cc([N+](=O)[O-])ccc23)cc1)S(C)(=O)=O` gave a Rm in series [1] of 0.13. Besides, in the series with Mus musculus, the Activity stood at 50 mg/kg. Further, the increase in life span (ILS) is 57% in the series on L1210 [2] and 162% with L1210 [3].

`CCCCCC(=O)N(c1ccc(Nc2c3ccccc3nc3cc([N+](=O)[O-])ccc23)cc1)S(C)(=O)=O` returned a Rm in series [1] of 0.41. Also, in the series on Mus musculus, the Activity was 5 mg/kg. Moreover, the results for the ILS in the series on L1210 [2] and in the series on L1210 [3] were 39% and 57%, respectively.

In series [1], `CS(=O)(=O)Nc1ccc(Nc2c3ccccc3nc3cc([N+](=O)[O-])ccc23)cc1` registered a Rm of -0.07. The Activity with Mus musculus came to 25 mg/kg. The ILS in the series on L1210 [2] was 43%; in the series on L1210 [3] it was 123%.

In series [1], `CCCCCCC(=O)N(c1ccc(Nc2c3ccccc3nc3cc([N+](=O)[O-])ccc23)cc1)S(C)(=O)=O` displayed a Rm of 0.5. Moreover, the Activity with Mus musculus came out at 9 mg/kg. The increase in lifespan (ILS) in the series on L1210 [2] was found to be 41%; in the series on L1210 [3] it was 48%.

As to `CCCCCCCC(=O)N(c1ccc(Nc2c3ccccc3nc3cc([N+](=O)[O-])ccc23)cc1)S(C)(=O)=O`, the Rm in series [1] is on record as 0.61. Further, the Activity in the series on Mus musculus is 10 mg/kg. Moreover, the values for the ILS with L1210 [2] and in the series with L1210 [3] were 47% and 62%, respectively.

Molecule `CCCCCCCCC(=O)N(c1ccc(Nc2c3ccccc3nc3cc([N+](=O)[O-])ccc23)cc1)S(C)(=O)=O` showed a Rm in series [1] of 0.71. Also, the Activity with Mus musculus was found to be 75 mg/kg. For the same molecule, the increase in lifespan (ILS) in the series with L1210 [2] is 61%; with L1210 [3] it was 144%.

In turn, `Br.CCCCCCCCCC(=O)N(c1ccc(Nc2c3ccccc3nc3cc(NC(C)=O)ccc23)cc1)S(C)(=O)=O` registered a Rm in series [1] of 0.76. Moreover, the Activity with Mus musculus was determined as 50 mg/kg. Moreover, the increase in lifespan (ILS) in the series on L1210 [2] was determined as 65%; with L1210 [3], 98%.

In series [1], `Br.CCCCCCCCCCC(=O)N(c1ccc(Nc2c3ccccc3nc3cc(NC(C)=O)ccc23)cc1)S(C)(=O)=O` came in with a Rm of 0.79. The Activity in the series on Mus musculus came out at 30 mg/kg. The results for the increase in lifespan (ILS) in the series on L1210 [2] and in the series on L1210 [3] were 39% and 64%, respectively.

As to `Br.CCCCCCCCCCCC(=O)N(c1ccc(Nc2c3ccccc3nc3cc(NC(C)=O)ccc23)cc1)S(C)(=O)=O`, the Rm in series [1] was 0.81. Also, in the series with Mus musculus, the Activity amounted to 30 mg/kg. For the same molecule, the ILS with L1210 [2] is 41%; in the series with L1210 [3] it was 72%.

Regarding `CC(=O)Nc1ccc2c(Nc3ccc(N(C(=O)C(C)C)S(C)(=O)=O)cc3)c3ccccc3nc2c1.Cl`, the Rm in series [1] is given as 0.29. Also, the Activity in the series with Mus musculus is 50 mg/kg. The increase in lifespan (ILS) in the series on L1210 [2] was 57%; with L1210 [3] it was 93%.

Take `CCC(C)C(=O)N(c1ccc(Nc2c3ccccc3nc3cc(NC(C)=O)ccc23)cc1)S(C)(=O)=O.Cl` (stereo not given): the Rm in series [1] came out at 0.38. In the series on Mus musculus, the Activity is 50 mg/kg. Also, the ILS is 31% in the series with L1210 [2] and 68% with L1210 [3].

The molecule `COC(=O)N(c1ccc(Nc2c3ccccc3nc3ccccc23)cc1)S(C)(=O)=O.Cl` showed a Rm in series [1] of 0.07. For the same molecule, the Activity in the series with Mus musculus was determined as 250 mg/kg. Further, the ILS with L1210 [2] is on record as 36%; with L1210 [3], 67%.

Source of the values: ChEMBL document CHEMBL3244308, “Potential antitumor agents. 22. Latentiated congeners of the 4'-(9-acridinylamino)methanesulfonanilides” (J Med Chem, 1977).
